Data: ChEMBL document CHEMBL4028911, “Discovery of a Small-Molecule Bromodomain-Containing Protein 4 (BRD4) Inhibitor That Induces AMP-Activated Protein Kinase-Modulated Autophagy-Associated Cell Death in Breast Cancer” (J Med Chem, 2017)
Calls of active or inactive are those of the source. No cut-off for these calls is given here.

Experiments:
MCF7 [1] = experiment: Effect on AKT expression in human MCF7 cells at 1.5 uM measured up to 36 hrs by Western blot analysis; type: ADME, cell-based; details: mcf7, 36 h
How it was run: (§1)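 MCF-7 (1.5 µM) or MDA-MB-231 (3 µM) cells treated for indicated times. Adherent and floating cells lysed in RIPA with 1 mM PMSF, 4°C for 1 h. Equal protein run on 10-15% SDS-PAGE, transferred to PVDF, blocked with milk or BSA, probed with primary then HRP secondary antibodies, ECL detection; β-actin as loading control.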

MDA-MB-231 [2] = experiment: Induction of autophagy in human MDA-MB-231 cells assessed as increase in LC3B puncta at 3 uM after 24 hrs by DAPI-staining based immunocytochemistry; type: functional, cell-based
How it was run: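 MDA-MB-231 cells treated with 3 μM for 24 h. Blocked in PBS with 1.5% goat serum, anti-LC3B (1:200 in PBS/1% BSA) overnight at 4 °C, then FITC secondary 1 h at room temperature. DAPI counterstain; LC3B puncta scored by fluorescence microscopy.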

MDA-MB-231 [3] = experiment: Induction of autophagy in human MDA-MB-231 cells assessed as upregulation of beclin1 expression at 3 uM measured up to 36 hrs by Western blot analysis; type: functional, cell-based
How it was run: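 MDA-MB-231 cells (DMEM, 10% FBS, 37 °C, 5% CO2) exposed to 3 μM for indicated times. Adherent and floating cells collected, lysed in RIPA with 1 mM PMSF at 4 °C for 1 h. Protein quantified by DC assay, resolved on 10-15% SDS-PAGE, blotted to PVDF, ECL detection.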

MDA-MB-231 [4] = experiment: Induction of autophagy in human MDA-MB-231 cells assessed as reduction in cell viability at 3 uM administered at 1 hr post […] addition by MTT assay; type: functional, cell-based
How it was run: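 MDA-MB-231 cells seeded at 5×10^4 cells/ml and grown 24 h. 3-MA (1 mM) added 1 h before 3 μM test agent. MTT (5 mg/ml) for 4 h, formazan dissolved in DMSO, absorbance read at 570 nm.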

[5] = molecular target: T1, Bromodomain-containing protein 4 (Homo sapiens, UniProt O60885); experiment: Inhibition of BRD4 in human MCF7 cells assessed as downregulation of AKT phosphorylation at ser473 at 1.5 uM measured up to 36 hrs by Western blot analysis; type: cell-based
How it was run: (§2)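 MCF-7 (1.5 μM) or MDA-MB-231 (3 μM) cells treated for indicated times. Adherent and floating cells lysed in RIPA with 1 mM PMSF. Equal protein run on 10-15% SDS-PAGE, blotted to PVDF, blocked in milk or BSA, HRP/ECL detection. β-actin loading control.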

[6] = molecular target: T1, Bromodomain-containing protein 4; experiment: Inhibition of BRD4 in human MCF7 cells assessed as downregulation of AKT phosphorylation at thr308 at 1.5 uM measured up to 36 hrs by Western blot analysis; type: cell-based; how it was run: as §2
MCF7 [7] = experiment: Effect on mTOR expression in human MCF7 cells at 1.5 uM measured up to 36 hrs by Western blot analysis; type: ADME, cell-based; details: mcf7, 36 h; how it was run: as §1
[8] = molecular target: T1, Bromodomain-containing protein 4; experiment: Inhibition of BRD4 in human MDA-MB-231 cells assessed as downregulation of mTOR phosphorylation at ser244 at 3 uM measured up to 36 hrs by Western blot analysis; type: cell-based; how it was run: as §2
MDA-MB-231 [9] = experiment: Induction of autophagy in human MDA-MB-231 cells assessed as LC3 lipidation at 3 uM in presence of ATG5 siRNA by Western blot analysis; type: functional, cell-based
MCF7 [10] = experiment: Induction of autophagy in human MCF7 cells assessed as LC3 lipidation at 1.5 uM in presence of ATG5 siRNA by Western blot analysis; type: functional, cell-based
MDA-MB-231 [11] = experiment: Induction of autophagy in human MDA-MB-231 cells assessed as downregulation of p62/SQSTM1 expression at 3 uM in presence of ATG5 siRNA by Western blot analysis; type: functional, cell-based
Mus musculus [12] = experiment: Toxicity in BALB/c mouse xenografted with human MCF7 cells assessed as effect on body weight at 25 to 100 mg/kg, ig administered once a day for 24 days measured every 3 days; type: organism-based; details: in vivo, po
How it was run: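 Female BALB/c nude mice (6-8 weeks, 20-22 g) with subcutaneous MCF-7 or MDA-MB-231 xenografts (5×10^6 cells). At 100 mm3, given 25, 50 or 100 mg/kg intragastrically once daily, or vehicle, for 24 or 27 days. Body weight recorded every 3 days. MCF-7 n=7, MDA-MB-231 n=6 per group.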

MCF7 [13] = experiment: Antitumor activity against CM-Dil-labeled human MCF7 cells implanted in transgenic zebrafish embryos assessed as tumor growth inhibition at 12.5 to 50 uM dosed via sterile dechlorinated tap water and measured on fifth day after implantation by fluorescence assay; type: functional, organism-based
[14] = molecular target: T1, Bromodomain-containing protein 4; experiment: Inhibition of BRD4 interaction with p53 in human MCF7 cells at 1.5 uM by co-immunoprecipitation assay; type: cell-based
How it was run: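 Cells lysed in RIPA buffer (40 mM Tris-HCl pH 7.5, 150 mM NaCl, 0.5% NP-40, 5% glycerol, 10 mM NaF, protease inhibitors). Lysates incubated overnight at 4 °C with BRD4 or p53 antibody plus protein A/G beads, washed 3 times, resolved on 10% SDS-PAGE and blotted for AMPKα or p53.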

Homo sapiens = organism: Homo sapiens; experiment: Effect on p53 interaction with AMPK in human MDA-MB-231 cells at 3 uM by co-immunoprecipitation assay; type: cell-based
How it was run: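 Cells left untreated or treated, then lysed in RIPA (40 mM Tris-HCl pH 7.5, 150 mM NaCl, 0.5% NP-40, protease inhibitors, 5% glycerol, 10 mM NaF). Lysates incubated overnight at 4°C with BRD4 or p53 antibodies plus protein A/G beads, washed 3 times, resolved on 10% SDS-PAGE. Blots probed for p53 and AMPKα; inputs checked for BRD4, p53 and AMPKα.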

Mus musculus [15] = experiment: Induction of LC3 accumulation in BALB/c mouse xenografted with human MDA-MB-231 cells at 100 mg/kg, ig administered once a day for 24 days by Western blot analysis; type: functional, organism-based
How it was run: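 Tumor tissues excised from MCF-7 or MDA-MB-231 xenograft mice were lysed and analysed by western blot for BRD4, c-Myc, LC3 and cleaved caspase-3.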

Structure (SMILES): Cc1cc(-c2nc3sc4c(c3c(=O)[nH]2)CCN(C)C4)cc(C)c1O
- Activity (MCF7 [1]): Non-Toxic
- Activity (MDA-MB-231 [2]): Active
- Activity (MDA-MB-231 [3]): Active
- Activity (MDA-MB-231 [4]): inactive
- inhibition [5]: Active
- inhibition [6]: Active
- Activity (MCF7 [7]): Non-Toxic
- inhibition [8]: Active
- Activity (MDA-MB-231 [9]): inactive
- Activity (MCF7 [10]): inactive
- Activity (MDA-MB-231 [11]): inactive
- Activity (Mus musculus [12]): Non-Toxic
- TGI (MCF7 [13]): Active
- inhibition [14]: Active
- Activity (Homo sapiens): inactive
- Activity (Mus musculus [15]): Active
